Active and inactive are the calls of the source. The rule behind the calls is not given here.
Tests used:
[1] = system: Respiratory syncytial virus; experiment: Antiviral activity against Respiratory syncytial virus infected in human HeLa cells assessed as inhibition of viral plaque formation at 250 uM; format: functional, organism-based
How it was run: (§1)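 Confluent host cell monolayers were inoculated with 100 CCID50 of virus in the presence of test compound at serial dilutions (250, 50, 10, … μM). Viral cytopathicity was scored once it reached completion in untreated virus-infected controls.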

Felid alphaherpesvirus 1 = experiment: Antiviral activity against Felid herpesvirus 1 infected in CrFK cells assessed as inhibition of viral plaque formation at 250 uM; format: functional, organism-based; how it was run: as §1
Human alphaherpesvirus 3 [2] = experiment: Antiviral activity against thymidine kinase-deficient Varicella Zoster virus 07/1 infected in human HEL cells assessed as inhibition of viral plaque formation at 250 uM; format: functional, organism-based
Sindbis virus = experiment: Antiviral activity against Sindbis virus infected in african green monkey Vero cells assessed as inhibition of viral plaque formation at 250 uM; format: functional, organism-based; how it was run: as §1
Human betaherpesvirus 5 [3] = experiment: Antiviral activity against Human cytomegalovirus Davis infected in human HEL cells assessed as inhibition of viral plaque formation at 250 uM; format: functional, organism-based
[4] = system: Human immunodeficiency virus 1; experiment: Antiviral activity against Human immunodeficiency virus 1 infected in human CEM cells assessed as inhibition of virus-induced giant cell formation after 4 days by microscopic analysis; format: functional, organism-based; conditions: CCRF-CEM
How it was run: (§2)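 CEM cells at about 3 × 10⁵ cells/cm³ were infected with 100 CCID50/mL of HIV-1(IIIB) or HIV-2(ROD), then seeded into wells holding test compound dilutions. After 4 days at 37 °C, virus-induced giant cell formation was scored microscopically.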

Human alphaherpesvirus 1 [5] = experiment: Antiviral activity against thymidine kinase-deficient acv-resistant Herpes simplex virus 1 KOS infected in human HEL cells assessed as inhibition of viral plaque formation at 250 uM; format: functional, organism-based
Human betaherpesvirus 5 [6] = experiment: Antiviral activity against Human cytomegalovirus AD169 infected in human HEL cells assessed as inhibition of viral plaque formation at 250 uM; format: functional, organism-based
[7] = system: Mammalian orthoreovirus 1; experiment: Antiviral activity against Reovirus-1 infected in african green monkey Vero cells assessed as inhibition of viral plaque formation at 250 uM; format: functional, organism-based; how it was run: as §1
HEL [8] = experiment: Cytotoxicity against human HEL cells assessed as change in cell morphology up to 100 uM; format: cell-based
How it was run: (§3)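 Uninfected host-cell cultures were examined under the microscope. MCC was taken as the lowest compound concentration producing a detectable alteration of normal cell morphology, assessed at concentrations up to 100 μM.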

Human alphaherpesvirus 2 = experiment: Antiviral activity against Herpes simplex virus 2 G infected in human HEL cells assessed as inhibition of viral plaque formation at 250 uM; format: functional, organism-based; conditions: strain G
HEL [9] = experiment: Cytotoxicity against human HEL cells 3 days by coulter counting; format: functional; conditions: 72 h
How it was run: (§4)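 Cells were suspended at 300,000–500,000 cells/mL and added 1:1 to compound dilutions. Incubation was at 37 °C, 2 days for L1210 and 3 days for CEM, HeLa and HEL. Cells were counted with a Coulter counter. CC50 is the concentration inhibiting cell proliferation by 50%.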

Human respirovirus 3 = experiment: Antiviral activity against Parainfluenza-3 virus infected in african green monkey Vero cells assessed as inhibition of viral plaque formation at 250 uM; format: functional, organism-based; how it was run: as §1
[10] = system: Vesicular stomatitis virus; experiment: Antiviral activity against Vesicular stomatitis virus infected in human Hela cells assessed as inhibition of viral plaque formation at 250 uM; format: functional, organism-based
[11] = system: Vesicular stomatitis virus; experiment: Antiviral activity against Vesicular stomatitis virus infected in human HEL cells assessed as inhibition of viral plaque formation at 250 uM; format: functional, organism-based; how it was run: as §1
Coxsackievirus B4 [12] = experiment: Antiviral activity against Coxsackievirus B4 infected in human HeLa cells assessed as inhibition of viral plaque formation at 250 uM; format: functional, organism-based; how it was run: as §1
Feline coronavirus = experiment: Antiviral activity against Feline coronavirus infected in CrFK cells assessed as inhibition of viral plaque formation at 250 uM; format: functional, organism-based; how it was run: as §1
Punta Toro virus = experiment: Antiviral activity against Punta Toro virus infected in african green monkey Vero cells assessed as inhibition of viral plaque formation at 250 uM; format: functional, organism-based
HeLa [13] = experiment: Cytotoxicity against human HeLa cells 3 days by coulter counting; format: functional; conditions: 72 h; how it was run: as §4
Vero = experiment: Cytotoxicity against african green monkey Vero cells assessed as change in cell morphology up to 100 uM; format: cell-based; conditions: chlorocebus sabaeus; how it was run: as §3
L1210 = experiment: Cytotoxicity against mouse L1210 cells 2 days by coulter counting; format: functional; conditions: L1210, 48 h; how it was run: as §4
MDCK = experiment: Cytotoxicity against MDCK cells assessed as change in cell morphology up to 100 uM; format: cell-based, Canis lupus familiaris; conditions: dog; how it was run: as §3
[14] = system: Human immunodeficiency virus 2; experiment: Antiviral activity against Human immunodeficiency virus 2 infected in human CEM cells assessed as inhibition of virus-induced giant cell formation after 4 days by microscopic analysis; format: functional, organism-based; conditions: CCRF-CEM; how it was run: as §2
[15] = Cytotoxicity against CRFK cells assessed as change in cell morphology up to 100 uM; format: cell-based, Felis catus; conditions: cat; how it was run: as §3
HeLa [16] = experiment: Cytotoxicity against human HeLa cells assessed as change in cell morphology up to 100 uM; format: cell-based; how it was run: as §3
CCRF-CEM = experiment: Cytotoxicity against human CEM cells 3 days by coulter counting; format: functional; conditions: 72 h; how it was run: as §4
Coxsackievirus B4 [17] = experiment: Antiviral activity against Coxsackievirus B4 infected in african green monkey Vero cells assessed as inhibition of viral plaque formation at 250 uM; format: functional, organism-based; how it was run: as §1
Human alphaherpesvirus 1 [18] = experiment: Antiviral activity against Herpes simplex virus 1 KOS infected in human HEL cells assessed as inhibition of viral plaque formation at 250 uM; format: functional, organism-based; how it was run: as §1
Vaccinia virus = experiment: Antiviral activity against Vaccinia virus infected in human HEL cells assessed as inhibition of viral plaque formation at 250 uM; format: functional, organism-based; conditions: Orthopoxvirus vaccinia; how it was run: as §1
Human alphaherpesvirus 3 [19] = experiment: Antiviral activity against thymidine kinase-positive Varicella Zoster virus Oka infected in human HEL cells assessed as inhibition of viral plaque formation at 250 uM; format: functional, cell-based; conditions: strain Oka vaccine

Row | Compound | Activity [1] | Activity (Felid alphaherpesvirus 1) | Activity (Human alphaherpesvirus 3 [2]) | Activity (Sindbis virus) | Activity (Human betaherpesvirus 5 [3]) | Activity [4] | Activity (Human alphaherpesvirus 1 [5]) | Activity (Human betaherpesvirus 5 [6]) | Activity [7] | Activity (HEL [8]) | Activity (Human alphaherpesvirus 2) | CC50 (HEL [9]) | Activity (Human respirovirus 3) | Activity [10] | Activity [11] | Activity (Coxsackievirus B4 [12]) | Activity (Feline coronavirus) | Activity (Punta Toro virus) | CC50 (HeLa [13]) | Activity (Vero) | also measured
1 | CCOP(=O)(OCC)[C@@H]1C[C@H](n2cc(-c3ccccn3)nn2)ON1C (relative stereo) | inactive | inactive | inactive | inactive | inactive | inactive | inactive | inactive | inactive | Non-toxic | inactive | 78 µM | inactive | inactive | inactive | inactive | inactive | inactive | > 250 µM | Non-toxic | CC50 (L1210): 206 µM; Activity (MDCK): Non-toxic; Activity [14]: inactive; Activity [15]: Non-toxic; Activity (HeLa [16]): Non-toxic; CC50 (CCRF-CEM): > 250 µM; Activity (Coxsackievirus B4 [17]): inactive; Activity (Human alphaherpesvirus 1 [18]): inactive; Activity (Vaccinia virus): inactive; Activity (Human alphaherpesvirus 3 [19]): inactive
2 | CCOP(=O)(OCC)[C@@H]1C[C@H](n2cc(-c3ccc(F)cc3F)nn2)ON1C (relative stereo) | inactive | inactive | inactive | inactive | inactive | inactive | inactive | inactive | inactive | Non-toxic | inactive | 42 µM | inactive | inactive | inactive | inactive | inactive | inactive | 135 µM | Non-toxic | CC50 (L1210): 124 µM; Activity (MDCK): Non-toxic; Activity [14]: inactive; Activity [15]: Non-toxic; Activity (HeLa [16]): Non-toxic; CC50 (CCRF-CEM): ≥ 250 µM; Activity (Coxsackievirus B4 [17]): inactive; Activity (Human alphaherpesvirus 1 [18]): inactive; Activity (Vaccinia virus): inactive; Activity (Human alphaherpesvirus 3 [19]): inactive
3 | CCOP(=O)(OCC)[C@@H]1C[C@H](n2cc(-c3ccccc3F)nn2)ON1C (relative stereo) | inactive | inactive | inactive | inactive | inactive | inactive | inactive | inactive | inactive | Non-toxic | inactive | 41 µM | inactive | inactive | inactive | inactive | inactive | inactive | 247 µM | Non-toxic | CC50 (L1210): 122 µM; Activity (MDCK): Non-toxic; Activity [14]: inactive; Activity [15]: Non-toxic; Activity (HeLa [16]): Non-toxic; CC50 (CCRF-CEM): > 250 µM; Activity (Coxsackievirus B4 [17]): inactive; Activity (Human alphaherpesvirus 1 [18]): inactive; Activity (Vaccinia virus): inactive; Activity (Human alphaherpesvirus 3 [19]): inactive
4 | CCOP(=O)(OCC)[C@@H]1C[C@@H](n2cc(-c3ccccc3F)nn2)ON1C (relative stereo) | inactive | inactive | inactive | inactive | inactive | inactive | inactive | inactive | inactive | Non-toxic | inactive | 73 µM | inactive | inactive | inactive | inactive | inactive | inactive | 202 µM | Non-toxic | CC50 (L1210): 120 µM; Activity (MDCK): Non-toxic; Activity [14]: inactive; Activity [15]: Non-toxic; Activity (HeLa [16]): Non-toxic; CC50 (CCRF-CEM): > 250 µM; Activity (Coxsackievirus B4 [17]): inactive; Activity (Human alphaherpesvirus 1 [18]): inactive; Activity (Vaccinia virus): inactive; Activity (Human alphaherpesvirus 3 [19]): inactive
5 | CCOP(=O)(OCC)[C@@H]1C[C@H](n2cc(-c3cccc(F)c3)nn2)ON1C (relative stereo) | inactive | inactive | inactive | inactive | inactive | inactive | inactive | inactive | inactive | Non-toxic | inactive | 43 µM | inactive | inactive | inactive | inactive | inactive | inactive | 212 µM | Non-toxic | CC50 (L1210): 104 µM; Activity (MDCK): Non-toxic; Activity [14]: inactive; Activity [15]: Non-toxic; Activity (HeLa [16]): Non-toxic; CC50 (CCRF-CEM): > 250 µM; Activity (Coxsackievirus B4 [17]): inactive; Activity (Human alphaherpesvirus 1 [18]): inactive; Activity (Vaccinia virus): inactive; Activity (Human alphaherpesvirus 3 [19]): inactive

Reference: ChEMBL document CHEMBL1926651, “Design, synthesis, antiviral and cytostatic evaluation of novel isoxazolidine nucleotide analogues with a 1,2,3-triazole linker” (Eur J Med Chem, 2012)
